We go through 17 compounds from ChEMBL document CHEMBL3822400, “New structure-activity relationships of N-acetamide substituted pyrazolopyrimidines as pharmacological ligands of TSPO” (Bioorg Med Chem Lett, 2016).

Data set [1] can be described thus: Lipophilicity, log P of the compound at pH 7.5 by HPLC method. It counts as physicochemical. The following applies: buffer.
Data set [2] can be described thus: Fraction unbound in human plasma after 4.5 hrs by rapid equilibrium dialysis method. It is filed as ADME, cell-free. Summed up:
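Equilibrium dialysis of plasma against buffer. After dialysis, the buffer and plasma fractions were extracted and analysed by standard LC-MS to quantify the compound.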

For another data set, the target named is Translocator protein (Rattus norvegicus, UniProt P16257). Description: Displacement of [3H]-PK11195 from TSPO in rat C6 cell lysate after 2 hrs by liquid scintillation counting. It is filed as cell-free. (In a radioligand displacement assay an active substance lowers the binding of a labelled ligand.)
Translocator protein, sequence (P16257 whole entry, looked up): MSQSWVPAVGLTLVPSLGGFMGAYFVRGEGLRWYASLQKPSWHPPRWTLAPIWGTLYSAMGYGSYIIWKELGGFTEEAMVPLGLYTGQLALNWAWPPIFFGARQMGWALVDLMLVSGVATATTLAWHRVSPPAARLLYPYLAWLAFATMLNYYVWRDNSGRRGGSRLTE

SMILES strings stand for the structures. pKi: −log10 of the molar value.

By logP is commonly meant a log measure of how a compound divides between an organic and an aqueous phase. A lower logP goes with lower lipophilicity. As a reminder, the pKi is the Ki on a negative log10 scale, so that one unit is a factor of ten. A high value points to a small Ki. Turning to `CCc1cc(CC)n2nc(-c3ccc(OC)cc3)c(CC(=O)N(CC)c3ccccc3)c2n1`, the logP in data set [1] stood at 3.27. The compound further returned a Fu in data set [2] of 0.6%. Moreover, the pKi at Translocator protein is 9.55.

As for `CCc1cc(CC)n2nc(-c3ccc(OC)cc3)c(CC(=O)N(Cc3ccccc3)Cc3ccccc3)c2n1`, in data set [1], the logP came to 3.73. On Translocator protein, this compound showed a pKi of 6.40.

In data set [1], `CCc1cc(CC)n2nc(-c3ccc(OC)cc3)c(CC(=O)N(C(C)C)C(C)C)c2n1` gave a logP of 3.26. On Translocator protein, this compound showed a pKi of 7.70.

`CCCCN(CCCC)C(=O)Cc1c(-c2ccc(OC)cc2)nn2c(CC)cc(CC)nc12` returned a logP in data set [1] of 3.81. This compound also yielded a Fu in data set [2] of 0.3%. The pKi at Translocator protein is 8.13.

Compound `CCc1cc(CC)n2nc(-c3ccc(OC)cc3)c(CC(=O)N(CC)CC)c2n1` returned a Fu in data set [2] of 1.1%.

For `CCc1cc(CC)n2nc(-c3ccc(OC)cc3)c(CC(=O)N(CC(C)C)CC(C)C)c2n1`, the logP in data set [1] amounted to 3.77. This compound gave a pKi at Translocator protein of 7.88.

`CCc1cc(CC)n2nc(-c3ccc(OC)cc3)c(CC(=O)N3CCCCC3)c2n1` displayed a logP in data set [1] of 2.96. This compound showed a pKi on Translocator protein of 7.31.

As for `CCc1cc(CC)n2nc(-c3ccc(OC)cc3)c(CC(=O)N(CC)C(C)(C)C)c2n1`, the logP in data set [1] turned out to be 3.32. The compound also showed a pKi at Translocator protein of 7.23.

The compound `CCCCCCN(CCCCCC)C(=O)Cc1c(-c2ccc(OC)cc2)nn2c(CC)cc(CC)nc12` showed a logP in data set [1] of 4.78. Also, at Translocator protein, the pKi was 7.73.

Compound `CCc1cc(CC)n2nc(-c3ccc(OC)cc3)c(CC(=O)N3CCC3)c2n1` came in with a logP in data set [1] of 2.58. The same compound had a negative-log Ki (pKi) on Translocator protein of 7.06.

With `CCc1cc(CC)n2nc(-c3ccc(OC)cc3)c(CC(=O)N3CCCC3)c2n1`, in data set [1], the logP is given as 2.72. At Translocator protein, the pKi is 6.90.

Compound `CCc1cc(CC)n2nc(-c3ccc(OC)cc3)c(CC(=O)N(C)c3ccccc3)c2n1` displayed a logP in data set [1] of 3.11. For the same compound, in data set [2], the Fu was 1.1%. Further, on Translocator protein, the pKi was 8.19.

`CCc1cc(CC)n2nc(-c3ccc(OC)cc3)c(CC(=O)N(C)C(C)(C)C)c2n1`: the logP in data set [1] is listed as 3.13. In data set [2], this compound returned a Fu of 1.3%. Besides, the pKi on Translocator protein is 7.02.

In data set [1], `CCc1cc(CC)n2nc(-c3ccc(OC)cc3)c(CC(=O)N(C(C)CC)C(C)CC)c2n1` (stereo not drawn) registered a logP of 3.75. Besides, on Translocator protein, the pKi was 7.84.

In data set [1], `CCCN(CCC)C(=O)Cc1c(-c2ccc(OC)cc2)nn2c(CC)cc(CC)nc12` gave a logP of 3.35. Also, the Fu in data set [2] turned out to be 0.7%. On Translocator protein, this compound had a pKi of 8.25.

Consider `CCCCCN(CCCCC)C(=O)Cc1c(-c2ccc(OC)cc2)nn2c(CC)cc(CC)nc12`, for which the logP in data set [1] was 4.29. Besides, the pKi on Translocator protein was 8.66.

For the compound `CCc1cc(CC)n2nc(-c3ccc(OC)cc3)c(CC(=O)N(C)C)c2n1`, the logP in data set [1] turned out to be 2.47. This compound also gave a pKi on Translocator protein of 7.42.
